Compound activity deposited in PubChem by Johns Hopkins Ion Channel Center.
MrgX1 allo act – human MrgX1 positive allosteric modulation, primary screen. Q96LB2. MrgX1-HEK293, Fluo-4 calcium flux, FDSS; stronger effect = higher value. hit rate 0.63% among 310,000. B-score at 10 µM. AID 588675;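 active = plate-corrected calcium response at least 3 library SD above typical, normal starting fluorescence, not activating the receptor alone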;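 note: compound read alongside a low EC10 to EC30 dose of BAM8-22 agonist; peak minus trough fluorescence over baseline measured at the second addition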
Target sequence (Q96LB2 whole entry, looked up): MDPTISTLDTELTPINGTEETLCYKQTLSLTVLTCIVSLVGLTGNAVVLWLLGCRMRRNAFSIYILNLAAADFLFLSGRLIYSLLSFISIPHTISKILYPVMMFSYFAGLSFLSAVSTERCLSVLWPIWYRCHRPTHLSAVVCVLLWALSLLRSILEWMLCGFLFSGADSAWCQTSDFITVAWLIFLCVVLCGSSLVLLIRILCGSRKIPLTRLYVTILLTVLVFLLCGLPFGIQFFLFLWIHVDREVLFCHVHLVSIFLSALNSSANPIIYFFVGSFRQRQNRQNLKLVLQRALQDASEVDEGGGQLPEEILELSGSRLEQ
MrgX1 antagonist – antagonists of human MrgX1 receptor | Q96LB2 | MRGX1-HEK293 calcium flux, Fluo-4, BAM8-22 antagonism; stronger effect = lower value | B-score at 10 µM | hit rate 1.3% among 310,000;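 active = calcium-response B-score plate-corrected more than 3 library SD below zero, starting fluorescence within 5 deviations, no agonist response on first addition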;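 note: peak minus trough fluorescence over baseline after final BAM8-22 challenge near maximal dose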
RGS4 block – human RGS4 inhibition. AID 463165. B-score at 10 µM. hit rate 0.45% among 310,000. P49798. HEK293 M3R/RGS4 inducible, Fluo-4 calcium flux; stronger effect = higher value; triggered by carbachol at its EC20;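 active = B-score, a plate-corrected calcium signal, over three deviations above library mean, with baseline fluorescence within five deviations of library mean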;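 note: RGS4 expression induced by doxycycline in cells with stable M3 receptor; B-score is computed from the integrated fluorescence ratio over baseline after carbachol; higher B-score means a larger calcium signal and so more RGS4 inhibition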
Target sequence (P49798 whole entry, looked up): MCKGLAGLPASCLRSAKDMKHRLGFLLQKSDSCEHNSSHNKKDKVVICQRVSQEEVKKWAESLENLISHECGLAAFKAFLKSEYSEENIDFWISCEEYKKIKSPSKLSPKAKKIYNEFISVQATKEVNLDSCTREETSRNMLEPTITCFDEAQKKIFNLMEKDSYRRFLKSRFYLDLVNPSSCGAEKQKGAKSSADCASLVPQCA
RGS4 pot – potentiators or activators of RGS4 | hit rate 0.92% among 310,000 | AID 463111 | HEK293 M3R/inducible RGS4, carbachol calcium flux Fluo4; stronger effect = lower value | B-score at 10 µM;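 active = B-score of the integrated calcium signal more than 4 SD below the library mean, with starting fluorescence not abnormally high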;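 note: negative B-score means reduced calcium response which marks RGS4 activation or potentiation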
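Assay system: Inducible-RGS4 HEK293 cells carrying M3 receptor | Schedule: Compound preincubation 20 min at room temperature before agonist | Signal: Kinetic calcium fluorescence imaging with Fluo4-AM dye, 2 µM | Read-out basis: B score from integrated fluorescence ratio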
MrgX1 ag – human MrgX1 receptor agonism, primary screen. MrgX1-HEK293 cells, Fluo-4 calcium fluorescence, agonist mode; stronger effect = higher value. B-score at 10 µM. Q96LB2. hit rate 0.44% among 310,000;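 active = calcium response B-score plate-corrected fluorescence ratio at least 3 library SD, with starting fluorescence B-score inside 5 SD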
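Test system: HEK293 cells stably expressing human MrgX1 receptor; amount: 15,000 cells per well; doses: compound delivered in addition one of three; times: overnight plating before 1 h dye loading; detection: Fluo-4 NW calcium-flux fluorescence, kinetic read; read-out basis: B-scored fluorescence response ratio; controls: positive and negative controls per plate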
MrgX1 ag confirm – human MrgX1 agonism, re-confirmation screen; activation, % at 10 µM; AID 602412; hit rate 78% among 600; MrgX1-HEK293, Fluo-4 calcium fluorescence, FDSS; shares compounds with MrgX1 ag;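 active = calcium signal rise, corrected for plate position, at least 3 library SD high, with starting brightness within 5 such deviations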
HEK293 Ca flux – MrgX1 antagonist counter-screen hit in parental HEK293 cells | shares compounds with MrgX1 antagonist | Fluo-4 calcium fluorescence, FDSS | fluorescence ratio F(max-min)/F0 at 10 µM | hit rate 2% among 4,000;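 active = duplicate-averaged calcium fluorescence ratio at least three times the standard deviation of buffer wells, a nonspecific response in parental cells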
HEK293 Ca counter – MrgX1 allosteric activator counter-screen hit in parental HEK293 cells; shares compounds with MrgX1 antagonist; parental HEK293 calcium flux, Fluo-4 fluorescence ratio; stronger effect = higher value; fluorescence ratio F(max-min)/F0 at 10 µM; hit rate 0.4% among 4,000; AID 624114;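 active = calcium fluorescence ratio, averaged over duplicates, at least 3 SD of the buffer-well ratio, meaning a nonspecific response in receptor-free cells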;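 note: untransfected parental HEK293 lacking MrgX1 used as counterscreen for MrgX1 allosteric activators; fluorescence change taken during the second addition on a kinetic imager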
HEK293 Ca cntr2 – MrgX1 activator counter-screen hit in parental HEK293 cells. Fluo-4 calcium fluorescence (FDSS); stronger effect = higher value. hit rate 8.7% among 4,000. fluorescence ratio F(max-min)/F0 at 10 µM. shares compounds with MrgX1 antagonist;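 active = calcium fluorescence ratio at least three times the spread of buffer wells, meaning a non-specific response in parental cells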
Numbers without * were called inactive; i = inactive; / = no result shown. Sampled rows, rich in hits. Any-hit rate of the full collection: about 3.5%.

SMILES	MrgX1 allo act	MrgX1 antagonist	RGS4 block	RGS4 pot	MrgX1 ag	MrgX1 ag confirm	HEK293 Ca flux	HEK293 Ca counter	HEK293 Ca cntr2
COc1ccccc1C(=O)NNC(=S)NC(=O)c1cccs1	i	i	i	i	80*	476%*	i	i	111*
O=C(CCN1CCC(c2ccccc2)C1)c1cccs1 (stereo not given)	i	i	i	i	44*	140%*	i	i	i
Oc1c(C=NCc2ccc(F)cc2)[nH]c2ccc(Br)c(Cl)c12	i	i	5.7*	i	27*	332%*	i	i	71*
O=C1C=C(c2ccccc2)CC(c2ccc(F)cc2)C1 (stereo not given)	i	i	i	i	i	/	/	/	/
Cc1occc1C(=O)NNC(=S)NC(=O)COc1ccc(Cl)cc1Cl	i	i	i	-9.1*	71*	193%*	i	i	i
COc1ccc(/C=N/N=C/c2ccc(OC)c(OC)c2)cc1OC	i	i	i	i	i	/	/	/	/
Cc1ccc(C(=O)c2coc3ccc(O)c(CN4CCN(C)CC4)c23)cc1	i	i	i	i	i	/	/	/	/
N/C(=N\N=C/c1ccc(F)cc1)N/N=C\c1ccc(F)cc1	i	i	i	i	66*	499%*	i	i	76*
COc1ccc(N2C(=O)C3C(C2=O)C(C(=O)c2ccc(Cl)cc2)N2CCCC32)cc1 (stereo not given)	i	i	i	i	72*	i	i	i	i
COc1ccc2cc(CN(CCc3ccccc3)Cc3nnnn3Cc3ccco3)c(=O)[nH]c2c1	i	i	i	i	i	/	/	/	/
Cc1ccc(Sc2cc(C)nc(-c3ccccn3)n2)cc1	i	i	i	i	31*	210%*	i	i	i
COc1cc(OC)cc(C(=O)NC(=S)NNC(=O)Cc2cccs2)c1	i	i	i	i	72*	535%*	i	i	102*
Cc1cccc(C(=O)NC(=S)NNC(=O)Cc2ccccc2)c1	i	i	i	i	119*	638%*	i	i	137*
O=C(Nc1nnc(-c2cccs2)o1)c1ccc(S(=O)(=O)N2CCOCC2)cc1	i	i	i	i	i	/	/	/	/
O=C(COc1ccc(S(=O)(=O)NC2CCCCC2)cc1)NCc1cccnc1	i	i	i	i	i	/	/	/	/
CSC1=N/C(=C/c2cccnc2)C(=O)N1Cc1ccccc1	i	i	i	i	i	/	/	/	/
CCOC(=O)N1CCN(c2nc(-c3ccc(OC)cc3)no2)CC1	i	i	i	i	74*	i	i	i	i
CCN(CC)CCOc1c(Br)ccc2c1sc1nc3n(c(=O)c12)CCC3	i	i	i	i	i	/	/	/	/
CCOCCn1c(SC(C)C(C)=O)nc2c1c(=O)[nH]c(=O)n2C (stereo not given)	i	i	i	i	53*	i	i	i	i
N=C1/C(=C\c2ccc(SCc3ccco3)o2)C(=O)N=C2SC=NN12	i	i	i	i	90*	267%*	i	i	47*
COc1ccc(C2NC(=O)NC(c3ccccc3)=C2c2nc3ccccc3s2)cc1 (stereo not given)	i	i	i	i	i	/	/	/	/
O=C(NCCNC(=O)c1cnccn1)c1cccc(Cl)c1	i	i	i	i	i	/	/	/	/
COc1ccc(-n2c(O)c(/C=N/NS(=O)(=O)c3cc(C)ccc3C)c3ccccc3c2=O)cc1OC	i	i	i	-7.7*	130*	322%*	0.32*	i	132*
CCn1c(-c2ccc(N(C)C)cc2)nc2ccccc21	i	i	i	i	31*	87%*	i	i	i
COC(=O)c1ccccc1NC(=S)NC(=O)c1ccc(C)cc1	i	i	i	i	37*	i	i	i	i
SMILES	MrgX1 allo act	MrgX1 antagonist	RGS4 block	RGS4 pot	MrgX1 ag	MrgX1 ag confirm	HEK293 Ca flux	HEK293 Ca counter	HEK293 Ca cntr2
CC(=O)Oc1ccc(C(=O)Nc2ccc(C3(C#N)CCCC3)cc2)cc1	i	i	i	i	i	/	/	/	/
O=C(NCCN1C(=O)S/C(=C/c2cccnc2)C1=O)C1CC(=O)N(Cc2ccccc2)C1 (stereo not given)	i	i	i	i	i	/	/	/	/
Cc1ccc(C)c(N2CCN(C(=O)c3ccc(Cl)c(NC4=NC5CS(=O)(=O)CC5S4)c3)CC2)c1 (stereo not given)	i	i	i	i	i	/	/	/	/
COc1ccccc1CNC(=O)c1ccc(OC(C)C)cc1	i	i	i	i	i	/	/	/	/
CCc1cc(=S)n2c([nH]c3ccccc32)c1C#N	i	i	i	i	43*	284%*	i	i	93*
Cc1cccc(NC(=O)c2ccccc2NC(=O)c2ccco2)c1	i	i	i	i	i	/	/	/	/
COc1cccc(CNC(=O)CCC2CCCN(C3CCOCC3)C2)c1 (stereo not given)	i	i	i	i	i	/	/	/	/
CC1=CC(=O)C=C(C)C1=NOS(=O)(=O)c1ccccc1	/	/	i	i	/	/	/	/	/
CCOC(=O)c1c(CC(C)C)csc1NC(=O)c1ccccc1C(=O)O	i	i	i	i	37*	220%*	i	i	i
Cc1occc1-c1nnc(SCC(=O)N2CCc3ccccc32)o1	i	i	i	i	37*	207%*	i	i	i
O=C(/C=C/NCc1cccnc1)c1ccc(Br)cc1	i	i	i	i	i	/	/	/	/
O=C(O)c1cnn(-c2nc(-c3cccc(F)c3)cs2)c1C(F)(F)F	i	i	i	i	48*	156%*	i	i	i
N[C@@H](Cc1c[nH]c2ccc(O)cc12)C(=O)O	i	i	/	/	32*	i	i	i	i
CCOc1ccccc1N(CC(=O)N1CCOCC1)S(=O)(=O)c1ccccc1	i	i	i	i	138*	541%*	i	i	103*
COc1ccc(N(CC(O)CN2CCOCC2)S(=O)(=O)c2ccccc2)cc1 (stereo not given)	i	i	i	i	i	/	/	/	/
